The test system of assay [1] is Staphylococcus aureus. Nature of the assay: Antibacterial activity against Staphylococcus aureus MTCC 96 after 24 hrs by well diffusion assay. In kind it is functional. The settings on record: MTCC 96, 24 h.
Assay [2] relates to Micrococcus luteus. The assay is described as follows: Antibacterial activity against Micrococcus luteus MTCC 2470 after 24 hrs by well diffusion assay. It counts as functional. The conditions noted are these: MTCC 2470, 24 h. On the technique in general: Agar diffusion results depend on both activity and mobility in agar.
Assay [3] concerns Bacillus subtilis. Nature of the assay: Antibacterial activity against Bacillus subtilis MTCC 121 after 24 hrs by well diffusion assay. It counts as functional. The conditions noted are these: MTCC 121, 24 h.
The subject of the next assay is Pseudomonas aeruginosa. The assay is described as follows: Antibacterial activity against Pseudomonas aeruginosa MTCC 2453 after 24 hrs by well diffusion assay. It counts as functional. The settings on record: MTCC 2453, 24 h.
The next assay concerns Candida albicans. Nature of the assay: Antifungal activity against Candida albicans MTCC 3017 after 24 hrs by well diffusion assay. The settings on record: MTCC 3017, 24 h. In kind it is functional. The method in brief:
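Well diffusion screen against Candida and related fungal strains. Read-out is MIC in µg/mL, with miconazole as the reference drug.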

The subject of assay [4] is Staphylococcus aureus. Nature of the assay: Antibacterial activity against Staphylococcus aureus MLS-16 MTCC 2940 after 24 hrs by well diffusion assay. The settings on record: MLS-16 MTCC 2940, 24 h. It counts as functional.
Assay [5] is described as follows: Cytotoxicity against human DU145 cells by MTT assay. In kind it is functional, cell-based. The settings on record: DU-145.
A further assay deals with Escherichia coli. The assay is described as follows: Antibacterial activity against Escherichia coli MTCC 739 after 24 hrs by well diffusion assay. The conditions noted are these: MTCC 739, 24 h. It counts as functional.
In another assay the test system is Raoultella planticola. Nature of the assay: Antibacterial activity against Klebsiella planticola MTCC 530 after 24 hrs by well diffusion assay. It counts as functional. The settings on record: MTCC 530, 24 h.
In a further assay the test system is MDA-MB-231. Nature of the assay: Cytotoxicity against human MDA-MB-231 cells by MTT assay. In kind it is functional, cell-based.
In the next assay the test system is HepG2. Nature of the assay: Cytotoxicity against human HepG2 cells by MTT assay. It counts as functional, cell-based.
Assay [6] is described as follows: Cytotoxicity against human SKOV3 cells by MTT assay. It counts as functional, cell-based. The settings on record: SK-OV-3. In general terms: Tetrazolium assays rely on reduction of a dye to a coloured formazan, in cell work by metabolically active cells.
Assay [7] deals with Micrococcus luteus. The assay is described as follows: Bactericidal activity against Micrococcus luteus MTCC 2470 after 24 hrs. It counts as functional. The settings on record: MTCC 2470, 24 h. A digest of the protocol:
(§1)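 Minimum bactericidal concentration was determined on four Gram-positive strains, for the compounds active in the preliminary antibacterial screen.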

Assay [8] concerns Staphylococcus aureus. The assay is described as follows: Antibiofilm activity against Staphylococcus aureus MTCC 96 after 24 hrs by crystal violet staining based method. It counts as functional, organism-based. The conditions noted are these: MTCC 96, 24 h. The method in brief: (§2)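 Biofilm inhibition was tested on the four Gram-positive strains, using crystal violet staining.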

For assay [9], the system named is Staphylococcus aureus. Nature of the assay: Bactericidal activity against Staphylococcus aureus MTCC 96 after 24 hrs. In kind it is functional. The settings on record: MTCC 96, 24 h. A digest of the protocol: as §1
Assay [10] has as its system Micrococcus luteus. The assay is described as follows: Antibiofilm activity against Micrococcus luteus MTCC 2470 after 24 hrs by crystal violet staining based method. In kind it is functional, organism-based. The conditions noted are these: MTCC 2470, 24 h. The method in brief:
as §2

For assay [11], the system named is Bacillus subtilis. Nature of the assay: Antibiofilm activity against Bacillus subtilis MTCC 121 after 24 hrs by well diffusion assay by crystal violet staining based method. The conditions noted are these: MTCC 121, 24 h. In kind it is functional, organism-based. A digest of the protocol:
as §2

Assay [12] deals with Bacillus subtilis. Nature of the assay: Bactericidal activity against Bacillus subtilis MTCC 121 after 24 hrs by well diffusion assay. In kind it is functional. The conditions noted are these: MTCC 121, 24 h. The method in brief: as §1

Our source for the MIC, IC50 and MBC values is ChEMBL document CHEMBL3745670, “Synthesis and biological evaluation of novel lipoamino acid derivatives” (Bioorg Med Chem Lett, 2016).

Usually MIC stands for the lowest concentration found to suppress growth. The low end stands for inhibition by little substance, the high end for a need for much substance. The IC50 is the concentration that inhibits the measured activity by half. The term MBC denotes the smallest concentration meeting the test's criterion for killing. Lower therefore signals more potent killing.

Values after ≈ are worked out from the molar mass of the structure shown.

For `CCCCCCCCC(CCCCCCCCC(=O)OC)SCC(=O)N[C@@H](CC(C)C)C(=O)OC` (some centres not stated), the MIC in the assay with Staphylococcus aureus [1], with Micrococcus luteus [2], with Bacillus subtilis [3], in the assay with Pseudomonas aeruginosa, in the assay with Candida albicans and in the assay with Staphylococcus aureus [4] was > 125 µg/mL throughout. For the same compound, the MIC in the assay on Escherichia coli and in the assay on Raoultella planticola was > 125 µg/mL each time. For the same compound, the IC50 was 215 µM in assay [5] and 152 µM in the assay with MDA-MB-231.

Take `COc1cccc2c1C(=O)c1c(O)c3c(c(O)c1C2=O)C[C@@](O)(C(=O)CO)C[C@@H]3O[C@H]1C[C@H](N)[C@H](O)[C@H](C)O1` [DOXORUBICIN]: the IC50 in the assay on HepG2 came out at 0.8 µM; in [6] it was 0.8 µM; with MDA-MB-231, 0.7 µM.

As for `CCCCCCCCC(CCCCCCCCC(=O)OC)SCC(=O)N[C@H](C(=O)OC)[C@@H](C)CC` (some centres not stated), the MIC is 31.2 µg/mL (≈ 60.5 µM) against Staphylococcus aureus [1]; 31.2 µg/mL (≈ 60.5 µM) in the assay on Micrococcus luteus [2]; > 125 µg/mL against Bacillus subtilis [3]; > 125 µg/mL in the assay on Pseudomonas aeruginosa; > 125 µg/mL with Candida albicans; > 125 µg/mL against Staphylococcus aureus [4]. Further, the MIC against Escherichia coli and in the assay on Raoultella planticola was > 125 µg/mL each time. In addition, the MBC in the assay with Micrococcus luteus [7] and against Staphylococcus aureus [9] was 31.2 µg/mL (≈ 60.5 µM) each time. The IC50 is 15.3 µM in the assay on HepG2; 21.5 µM in the assay on Staphylococcus aureus [8]; 16.4 µM in assay [6]; 19 µM in assay [5]; 16.8 µM in the assay with Micrococcus luteus [10]; 22.4 µM in the assay on MDA-MB-231.

Consider `CCCCCCCCC(CCCCCCCCC(=O)OC)SCC(=O)NCC(=O)OC` (configuration not stated), for which the MIC in the assay on Staphylococcus aureus [1] was > 125 µg/mL; in the assay with Micrococcus luteus [2], 15.6 µg/mL (≈ 33.9 µM); against Bacillus subtilis [3], 7.8 µg/mL (≈ 17 µM); in the assay with Pseudomonas aeruginosa, > 125 µg/mL; against Candida albicans it was 31.2 µg/mL (≈ 67.9 µM); against Staphylococcus aureus [4], > 125 µg/mL. For the same compound, the MIC in the assay with Escherichia coli and against Raoultella planticola was > 125 µg/mL each time. Further, the IC50 was found to be 4.4 µM in the assay on Bacillus subtilis [11]; 29.6 µM in the assay with HepG2; 25.2 µM in [6]; 30.8 µM in [5]; 8.2 µM in the assay on Micrococcus luteus [10]; 31.4 µM in the assay with MDA-MB-231. Besides, the figures for the minimum bactericidal concentration (MBC) against Bacillus subtilis [12] and in the assay with Micrococcus luteus [7] were 3.9 µg/mL (≈ 8.48 µM) and 31.2 µg/mL (≈ 67.9 µM), respectively.

In the case of `CCCCCCCCC(CCCCCCCCC(=O)OC)SCC(=O)N[C@H](C(=O)OC)c1c[nH]cn1` (some centres not stated), the MIC against Staphylococcus aureus [1] is > 125 µg/mL; with Micrococcus luteus [2], 3.9 µg/mL (≈ 7.42 µM); against Bacillus subtilis [3], 3.9 µg/mL (≈ 7.42 µM); in the assay with Pseudomonas aeruginosa, > 125 µg/mL; against Candida albicans, > 125 µg/mL; in the assay with Staphylococcus aureus [4], > 125 µg/mL. Further, the MIC in the assay with Escherichia coli and in the assay with Raoultella planticola was > 125 µg/mL each time. Moreover, the half-maximal inhibitory concentration (IC50) with Bacillus subtilis [11] is 1.9 µM; with Micrococcus luteus [10], 2.1 µM. The MBC in the assay with Bacillus subtilis [12] was found to be 3.9 µg/mL (≈ 7.42 µM); in the assay on Micrococcus luteus [7] it was 7.8 µg/mL (≈ 14.8 µM).
